Laboratory results: ChEMBL document CHEMBL1828575, “Design, synthesis and antiproliferative activities of biarylolefins based on polyhydroxylated and carbohydrate scaffolds” (Eur J Med Chem, 2011)

Legend:
Type in all cases: functional
SNB-19 = test: Cytotoxicity against human SNB19 cells assessed as cellular growth at 10 uM after 48 hrs by SRB assay
Outline: (§1)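 NCI-60 panel lines grown in RPMI 1640 with 5% FBS and 2 mM L-glutamine. Plated at 5000–40,000 cells/well and preincubated 24 h at 37 °C, 5% CO₂, with time-zero plates fixed in TCA. Compounds, dissolved in DMSO and diluted in medium, were applied for 48 h. Cells were TCA-fixed (10% final for adherent, 16% for suspension) and stained with 0.4% SRB in 1% acetic acid. Dye was solubilised in 10 mM Tris base and read at 515 nm; growth was expressed as a percentage of untreated control.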

U-251 = test: Cytotoxicity against human U251 cells assessed as cellular growth at 10 uM after 48 hrs by SRB assay; outline: as §1
UACC-257 [1] = test: Cytotoxicity against human UACC257 cells assessed as cellular growth at 10 uM after 48 hrs by SRB assay; outline: as §1
OVCAR-4 = test: Cytotoxicity against human OVCAR4 cells assessed as cellular growth at 10 uM after 48 hrs by SRB assay; outline: as §1
ACHN [2] = test: Cytotoxicity against human ACHN cells assessed as cellular growth at 10 uM after 48 hrs by SRB assay
Outline: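 NCI60 single-dose screen of cells in RPMI 1640 with 5% FBS and 2 mM L-glutamine, preincubated 24 h at 37 °C, 5% CO₂. Cells were then exposed 48 h to compound added from DMSO stock. TCA-fixed, stained with 0.4% SRB in 1% acetic acid, dye solubilised in 10 mM Tris base and read at 515 nm. Growth is given as percent of untreated control.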

SK-MEL-2 = test: Antitumor activity against human SK-MEL-2 cells after 48 hrs by SRB assay; details: SK-MEL-2, 48 h
Outline: (§2)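 NCI60 panel cells grown in RPMI 1640 with 5% FBS and 2 mM L-glutamine, plated at 5000–40,000 cells/well and preincubated 24 h at 37 °C, 5% CO₂. Compound was added from DMSO at five concentrations, 10-fold or 1/2 log dilutions, then incubated 48 h.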

786-0 = test: Antitumor activity against human 786-0 cells after 48 hrs by SRB assay; details: 786-0, 48 h
Outline: (§3)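 NCI60 panel in RPMI 1640 with 5% FBS and 2 mM L-glutamine. Cells were plated at 5000–40,000/well by doubling time, held 24 h, then time-zero plates were TCA-fixed. Five concentrations (10-fold or half-log dilutions of DMSO stocks) were applied for 48 h at 37 °C, 5% CO2. Cells were fixed with cold TCA (10% final adherent, 16% suspension) and stained with 0.4% SRB. Bound dye was dissolved in 10 mM Tris and read at 515 nm. GI50, TGI and LC50 were calculated per line.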

RXF 393 = test: Antitumor activity against human RXF393 cells after 48 hrs by SRB assay; details: RXF 393, 48 h; outline: as §3
BT-549 = test: Antitumor activity against human BT549 cells after 48 hrs by SRB assay; details: BT-549, 48 h
Outline: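 NCI60 screen: cells grown in RPMI 1640 with 5% FBS and 2 mM L-glutamine, plated at 5000–40,000 cells/well by doubling time, preincubated 24 h at 37 °C with 5% CO2. Compounds were diluted from DMSO stocks and given for 48 h, at five concentrations for dose response. A time-zero plate was TCA-fixed. Cells were TCA-fixed, stained with 0.4% SRB and read at 515 nm, with growth expressed relative to untreated controls.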

PC-3 = test: Antitumor activity against human PC3 cells after 48 hrs by SRB assay; details: PC-3, 48 h; outline: as §3
ACHN [3] = test: Antitumor activity against human ACHN cells after 48 hrs by SRB assay; outline: as §3
OVCAR-5 = test: Antitumor activity against human OVCAR5 cells after 48 hrs by SRB assay; details: OVCAR-5, 48 h; outline: as §3
UACC-257 [4] = test: Antitumor activity against human UACC257 cells after 48 hrs by SRB assay; details: UACC-257, 48 h; outline: as §2
SF-295 = test: Antitumor activity against human SF295 cells after 48 hrs by SRB assay; details: SF-295, 48 h; outline: as §3
NCI-H460 = test: Antitumor activity against human NCI-H460 cells after 48 hrs by SRB assay; details: NCI-H460, 48 h; outline: as §3
A549 = test: Antitumor activity against human A549 cells after 48 hrs by SRB assay; details: A549, 48 h; outline: as §3
RPMI-8226 = test: Antitumor activity against human RPMI8226 cells after 48 hrs by SRB assay; details: RPMI-8226, 48 h; outline: as §3
CCRF-CEM = test: Antitumor activity against human CCRF-CEM cells after 48 hrs by SRB assay; outline: as §3
HT-29 = test: Antiproliferative activity against human HT-29 cells after 48 hrs by SRB assay; details: HT-29, 48 h; outline: as §3
[5] = read-out: LC50 (the source's name)
[6] = read-out: pLC50 (the source's name) (converted)

`COc1ccc(/C(=C2\O[C@@H]([C@H]3COC(C)(C)O3)[C@H]3OC(C)(C)O[C@@H]23)c2cc(OC)c(OC)c(OC)c2)cc1O` gave an Activity (SNB-19) of 27.56%, an Activity (U-251) of 61.19% and an Activity (UACC-257 [1]) of 126.04%. It also gave an Activity (OVCAR-4) of 105.57%, an Activity (ACHN [2]) of 49.46% and a GI50 (SK-MEL-2) of 1.53 µM. The TGI (SK-MEL-2) was 4.12 µM, the CC50 (SK-MEL-2; [5]) was 24.1 µM and the GI50 (786-0) was 2.3 µM. It also gave an LC50 (786-0) of 8.6 µM, a TGI (786-0) of 4.47 µM and a GI50 (RXF 393) of 2.54 µM. It also gave a TGI (RXF 393) of 5.99 µM, a CC50 (RXF 393; [5]) of 32.6 µM and a CC50 (BT-549; [5]) greater than 100 µM. It also gave a CC50 (BT-549; [6]) greater than 100 µM, a CC50 (PC-3; [5]) greater than 100 µM and a TGI (PC-3; read-out: TGI) greater than 100 µM. It also gave a GI50 (PC-3; read-out: pGI50 (converted)) of 4.17 µM, a CC50 (PC-3; [6]) greater than 100 µM and a TGI (PC-3; read-out: pTGI) greater than 100 µM. It also gave a GI50 (ACHN [3]; read-out: GI50) of 15.4 µM, a CC50 (ACHN [3]; [5]) greater than 100 µM and a TGI (ACHN [3]; read-out: TGI) greater than 100 µM. The GI50 (ACHN [3]; read-out: pGI50 (converted)) was 15.5 µM, the CC50 (ACHN [3]; [6]) was greater than 100 µM and the TGI (ACHN [3]; read-out: pTGI) was greater than 100 µM. For the same compound, the GI50 (OVCAR-5; read-out: GI50) was 59.6 µM, the CC50 (OVCAR-5; [5]) was greater than 100 µM and the TGI (OVCAR-5; read-out: TGI) was greater than 100 µM. It also gave a GI50 (OVCAR-5; read-out: pGI50 (converted)) of 60.3 µM, a CC50 (OVCAR-5; [6]) greater than 100 µM and a TGI (OVCAR-5; read-out: pTGI (converted)) greater than 100 µM. It also gave a GI50 (UACC-257 [4]; read-out: GI50) of 39.4 µM, a CC50 (UACC-257 [4]; [5]) greater than 100 µM and a TGI (UACC-257 [4]; read-out: TGI) greater than 100 µM. It also gave a GI50 (UACC-257 [4]; read-out: pGI50 (converted)) of 39.8 µM, a CC50 (UACC-257 [4]; [6]) greater than 100 µM and a TGI (UACC-257 [4]; read-out: pTGI (converted)) greater than 100 µM. For the same compound, the CC50 (SF-295; [5]) was greater than 100 µM, the TGI (SF-295; read-out: TGI) was 43.8 µM and the GI50 (SF-295; read-out: pGI50 (converted)) was 18.6 µM. For the same compound, the CC50 (SF-295; [6]) was greater than 100 µM, the TGI (SF-295; read-out: pTGI (converted)) was 43.7 µM and the GI50 (NCI-H460; read-out: GI50) was 29.3 µM. For the same compound, the CC50 (NCI-H460; [5]) was greater than 100 µM, the TGI (NCI-H460; read-out: TGI) was greater than 100 µM and the GI50 (NCI-H460; read-out: pGI50 (converted)) was 29.5 µM. For the same compound, the CC50 (NCI-H460; [6]) was greater than 100 µM, the TGI (NCI-H460; read-out: pTGI) was greater than 100 µM and the GI50 (A549; read-out: GI50) was 22.7 µM. The CC50 (A549; [5]) was greater than 100 µM, the TGI (A549; read-out: TGI) was greater than 100 µM and the GI50 (A549; read-out: pGI50 (converted)) was 22.9 µM. For the same compound, the CC50 (A549; [6]) was greater than 100 µM, the TGI (A549; read-out: pTGI (converted)) was greater than 100 µM and the LC50 (concentration killing 50% of starting cells) (RPMI-8226) was greater than 100 µM. The GI50 (RPMI-8226; read-out: GI50) was 4.82 µM, the TGI (RPMI-8226; read-out: TGI) was 34 µM and the GI50 (RPMI-8226; read-out: pGI50 (converted)) was 4.79 µM. For the same compound, the CC50 (RPMI-8226; [6]) was greater than 100 µM, the TGI (RPMI-8226; read-out: pTGI (converted)) was 33.9 µM and the GI50 (CCRF-CEM; read-out: GI50) was 5.45 µM. It also gave a CC50 (CCRF-CEM; [5]) greater than 100 µM, a TGI (CCRF-CEM; read-out: TGI) greater than 100 µM and a GI50 (CCRF-CEM; read-out: pGI50 (converted)) of 5.5 µM. It also gave a CC50 (CCRF-CEM; [6]) greater than 100 µM, a TGI (CCRF-CEM; read-out: pTGI) greater than 100 µM and an LC50 (50% net cell kill) (HT-29) greater than 100 µM. The GI50 (HT-29; read-out: GI50) was 4.1 µM, the TGI (HT-29; read-out: TGI) was 17.8 µM and the GI50 (HT-29; read-out: pGI50 (converted)) was 4.07 µM. For the same compound, the CC50 (HT-29; [6]) was greater than 100 µM and the TGI (HT-29; read-out: pTGI (converted)) was 17.8 µM.
